# In ChEMBL document CHEMBL1629474, “Massive screening yields novel and selective Trypanosoma cruzi triosephosphate isomerase dimer-interface-irreversible inhibitors with anti-trypanosomal activity” (Eur J Med Chem, 2010):
# Calls of active or inactive are those of the source. No rule for the calls is given here.
# How the values were obtained:
# [1] = Selectivity for Trypanosoma cruzi triosephosphate isomerase over human triosephosphate isomerase
# [2] = system: Trypanosoma cruzi; assay: Antiparasitic activity against Trypanosoma cruzi T2 epimastigotes assessed as growth inhibition at 25 uM after 5 days; format: functional
# How it was run: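 Late-log epimastigotes were grown axenically at 28 °C in BHI-tryptose with 5% fetal calf serum and seeded at 2×10^6/mL in medium containing compound (DMSO stock; final DMSO ≤1%, 1% DMSO control). Growth was read as A590 at day 0 and day 5. Inhibition = {1 − [(Ap − A0p)/(Ac − A0c)]} × 100. Means of two experiments.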
# [3] = target: Triosephosphate isomerase, glycosomal (Trypanosoma cruzi) (UniProt P52270); assay: Inhibition of Trypanosoma cruzi triosephosphate isomerase at 400 uM after 2 hrs
# Chain of Triosephosphate isomerase, glycosomal (Trypanosoma cruzi) (P52270 whole entry): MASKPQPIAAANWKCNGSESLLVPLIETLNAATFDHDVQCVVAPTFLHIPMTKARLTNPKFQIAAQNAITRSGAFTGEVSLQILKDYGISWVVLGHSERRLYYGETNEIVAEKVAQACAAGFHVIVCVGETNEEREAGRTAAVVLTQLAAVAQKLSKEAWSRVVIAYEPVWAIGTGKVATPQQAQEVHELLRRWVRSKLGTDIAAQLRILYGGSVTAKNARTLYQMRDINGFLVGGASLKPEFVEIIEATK
# How it was run: (§1)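 Recombinant E. coli-expressed enzyme, dialyzed into 100 mM triethanolamine/10 mM EDTA pH 7.4, was incubated with compound (DMSO stock) in 100 mM triethanolamine, 10 mM EDTA, pH 7.4, 10% DMSO at 36 °C for 2 h. An aliquot was then assayed for activity (glyceraldehyde 3-phosphate to dihydroxyacetone phosphate, α-glycerol phosphate dehydrogenase-coupled) with 5 ng enzyme. Irreversible inhibition was scored as loss of activity; means of two experiments.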
# [4] = target: Triosephosphate isomerase, glycosomal (Trypanosoma cruzi) (UniProt P52270); assay: Inhibition of Trypanosoma cruzi triosephosphate isomerase at 100 uM after 2 hrs; how it was run: as §1
compound,measurement,setting,value
O=C(N/N=C/c1ccc([N+](=O)[O-])o1)Nc1cccc2ccccc12,Ratio,[1],> 4
same,Activity,[2],Active
same,inhibition,[3],82%
same,inhibition,[4],20%
O=S(=O)(c1ccccc1)c1no[n+]([O-])c1S(=O)(=O)c1ccccc1,Ratio,[1],> 4
same,Activity,[2],Active
same,inhibition,[3],93%
same,inhibition,[4],35%
NC(=S)N/N=C/c1ccc([N+](=O)[O-])o1,Ratio,[1],> 4
same,Activity,[2],Active
same,inhibition,[3],85%
same,inhibition,[4],57%
O=C(N/N=C/c1ccc([N+](=O)[O-])o1)Nc1ccc2ccccc2c1,Ratio,[1],> 4
same,Activity,[2],Active
same,inhibition,[3],100%
same,inhibition,[4],32%
[O-][n+]1onc2ccc(/C=N/N=C/c3cc(Br)ccc3O)cc21,Ratio,[1],> 4
same,Activity,[2],Active
same,inhibition,[3],100%
same,inhibition,[4],0%
CCCCCCN1C(=O)C(=Cc2ccc([N+](=O)[O-])cc2)C(=O)N(CCCCCC)S1(=O)=O,Ratio,[1],> 4
same,Activity,[2],Active
same,inhibition,[3],98%
same,inhibition,[4],26%
O=C(N/N=C/C=C/c1ccc([N+](=O)[O-])o1)Nc1ccc2ccccc2c1,Ratio,[1],> 4
same,Activity,[2],Active
same,inhibition,[3],100%
same,inhibition,[4],47%
[O-][n+]1onc2ccc(/C=C/Sc3ccc(F)cc3)cc21,Ratio,[1],> 4
same,Activity,[2],Active
same,inhibition,[3],88%
same,inhibition,[4],47%
O=[N+]([O-])c1ccc(C=Cc2ccc3no[n+]([O-])c3c2)s1,Ratio,[1],> 4
same,Activity,[2],Active
same,inhibition,[3],71%
same,inhibition,[4],82%
COc1ccc(CCNC(=O)N/N=C/c2ccc([N+](=O)[O-])o2)cc1OC,Ratio,[1],> 4
same,Activity,[2],Active
same,inhibition,[3],100%
same,inhibition,[4],76%
O=C1C(=Cc2ccc([N+](=O)[O-])s2)C(=O)N(CCc2ccccc2)S(=O)(=O)N1CCc1ccccc1,Ratio,[1],> 4
same,Activity,[2],Active
same,inhibition,[3],82%
same,inhibition,[4],68%
Nc1ccc(-c2ccccc2)cc1[N+](=O)[O-],Ratio,[1],> 4
same,inhibition,[3],93%
same,inhibition,[4],47%
O=C1C(=Cc2ccc([N+](=O)[O-])s2)C(=O)N(Cc2ccccc2)S(=O)(=O)N1Cc1ccccc1,Ratio,[1],> 4
same,Activity,[2],Active
same,inhibition,[3],77%
same,inhibition,[4],84%
O=C1C(=Cc2ccc([N+](=O)[O-])cc2)C(=O)N(CCc2ccccc2)S(=O)(=O)N1CCc1ccccc1,Ratio,[1],> 4
same,Activity,[2],Active
same,inhibition,[3],85%
same,inhibition,[4],58%
[O-][n+]1onc2ccc(/C=C/c3cccs3)cc21,Ratio,[1],> 4
same,Activity,[2],Active
same,inhibition,[3],73%
same,inhibition,[4],27%
O=[N+]([O-])c1ccc(/C=C/C=N/NC(=S)Nc2ccccc2)o1,Ratio,[1],> 4
same,Activity,[2],Active
same,inhibition,[3],100%
same,inhibition,[4],75%
C/C(=C\c1ccc(Br)cc1)[N+](=O)[O-],Ratio,[1],> 4
same,Activity,[2],Active
same,inhibition,[3],95%
same,inhibition,[4],0%
O=C1C(=Cc2ccc([N+](=O)[O-])s2)C(=O)N(C2CCCCC2)S(=O)(=O)N1C1CCCCC1,Ratio,[1],> 4
same,Activity,[2],Active
same,inhibition,[3],49%
Cc1ccc2c(c1)=[N+]([O-])C(C)[N+]=2[O-] (configuration not stated),Ratio,[1],> 4
same,Activity,[2],Active
same,inhibition,[3],18%
CC(=N\c1ccc(C)cc1)/C(C)=N/c1ccc(C)cc1,Ratio,[1],> 4
same,Activity,[2],Active
same,inhibition,[3],23%
CCCCCCOC(=O)N/N=C/c1no[n+]([O-])c1C,Ratio,[1],> 4
same,Activity,[2],Active
same,inhibition,[3],17%
O=C(/C=C/c1ccco1)N1CCN(C/C=C/c2ccccc2)CC1,Ratio,[1],> 4
same,Activity,[2],Active
same,inhibition,[3],0%
Cc1ccc(-n2cc(C)[n+]([O-])c2)cc1,Ratio,[1],> 4
same,Activity,[2],Active
same,inhibition,[3],13%
[O-][n+]1onc2ccc(/C=C\[S+]([O-])c3ccccc3)cc21 (configuration not stated),Ratio,[1],> 4
same,Activity,[2],Active
same,inhibition,[3],69%
[O-][n+]1onc2ccc(CSCCO)cc21,Ratio,[1],> 4
same,Activity,[2],Active
same,inhibition,[3],0%
CCCCCCCCOC(=O)N/N=C/C=C/c1ccc([N+](=O)[O-])o1,Ratio,[1],> 4
same,Activity,[2],Active
same,inhibition,[3],0%
O=C(NCCc1ccccc1)N/N=C/c1ccc2no[n+]([O-])c2c1,Ratio,[1],> 4
same,Activity,[2],Active
same,inhibition,[3],38%
Cc1nnc[n+]([O-])c1/C=C/c1ccc([N+](=O)[O-])o1,Ratio,[1],> 4
same,Activity,[2],Active
same,inhibition,[3],38%
CCOC(=O)c1c(-c2ccccc2)[n+]([O-])c2ccc(CN3CCN(C/C=C/c4ccccc4)CC3)cc2[n+]1[O-],Ratio,[1],> 4
same,Activity,[2],Active
same,inhibition,[3],12%
CCCCNC(=O)N/N=C/c1ccc([N+](=O)[O-])s1,Ratio,[1],> 4
same,Activity,[2],Active
same,inhibition,[3],18%
[O-][n+]1onc(-c2ccccc2)c1CN1CCN(c2ccccc2)CC1,Ratio,[1],> 4
same,Activity,[2],Active
same,inhibition,[3],27%
COC(=O)N/N=C/c1ccc2no[n+]([O-])c2c1,Ratio,[1],> 4
same,Activity,[2],Active
same,inhibition,[3],3%
NC(=O)N/N=C/C=C/c1ccc([N+](=O)[O-])o1,Ratio,[1],> 4
same,Activity,[2],Active
same,inhibition,[3],13%
Nc1ccc2c(c1)[n+]([O-])c1cc(Cl)ccc1[n+]2[O-],Ratio,[1],> 4
same,Activity,[2],Active
same,inhibition,[3],64%
COC(=O)N/N=C/c1ccc([N+](=O)[O-])o1,Ratio,[1],> 4
same,Activity,[2],Active
same,inhibition,[3],0%
N#Cc1c2ccccc2[n+]([O-])n1-c1cccc2ccccc12,Ratio,[1],> 4
same,Activity,[2],Active
same,inhibition,[3],16%
CC(=O)NCc1ccccc1,Ratio,[1],> 4
same,Activity,[2],Active
same,inhibition,[3],32%
CCCCCCNC(=O)N/N=C/c1ccc2no[n+]([O-])c2c1,Ratio,[1],> 4
same,Activity,[2],Active
same,inhibition,[3],43%
[O-][n+]1onc2ccc(/C=C/[S+]([O-])c3ccccc3)cc21 (configuration not stated),Ratio,[1],> 4
same,Activity,[2],Active
same,inhibition,[3],28%
O=C(Oc1ccccc1)N1CCOCC1,Ratio,[1],> 4
same,Activity,[2],Active
same,inhibition,[3],26%
O=C(c1ccc2no[n+]([O-])c2c1)N1CCOCC1,Ratio,[1],> 4
same,Activity,[2],Active
same,inhibition,[3],7%
O=C(N/N=C/C=C/c1ccc([N+](=O)[O-])o1)Oc1ccccc1,Ratio,[1],> 4
same,Activity,[2],Active
same,inhibition,[3],45%
O=S(=O)(/C=C\c1ccc2no[n+]([O-])c2c1)c1ccccc1,Ratio,[1],> 4
same,Activity,[2],Active
same,inhibition,[3],51%
[O-][n+]1onc2ccc(CN3CCN(C/C=C/c4ccccc4)CC3)cc21,Ratio,[1],> 4
same,Activity,[2],Active
same,inhibition,[3],0%
COc1ccc(/C=C/c2c(C)[n+]([O-])nc[n+]2[O-])cc1,Ratio,[1],> 4
same,Activity,[2],Active
same,inhibition,[3],27%
O=c1c2cc([N+](=O)[O-])ccc2n2n1CCCCC2,Ratio,[1],> 4
same,Activity,[2],Active
same,inhibition,[3],4%
CCCCCCNC(=O)N/N=C/c1c(-c2ccccc2)no[n+]1[O-],Ratio,[1],> 4
same,Activity,[2],Active
same,inhibition,[3],4%
CC(=O)CC(=O)Nc1ccccc1,Ratio,[1],> 4
same,Activity,[2],Active
same,inhibition,[3],17%
O=C(N/N=C/c1ccc([N+](=O)[O-])s1)N1CCOCC1,Ratio,[1],> 4
same,Activity,[2],Active
same,inhibition,[3],5%
Cc1nnc[n+]([O-])c1/C=C/c1ccc([N+](=O)[O-])s1,Ratio,[1],> 4
same,Activity,[2],Active
same,inhibition,[3],28%
CN(C/C=C/c1ccccc1)Cc1ccc2no[n+]([O-])c2c1,Ratio,[1],> 4
same,Activity,[2],Active
same,inhibition,[3],7%
C=CCNC(=S)N/N=C/c1cccs1,Ratio,[1],> 4
same,Activity,[2],Active
same,inhibition,[3],2%
CCOC(=O)c1[nH]c(=O)n(CCc2ccccc2)c1C,Ratio,[1],> 4
same,Activity,[2],Active
same,inhibition,[3],0%
Cc1ccc2no[n+]([O-])c2c1,Ratio,[1],> 4
same,Activity,[2],Active
same,inhibition,[3],8%
N#Cc1c2ccccc2[n+]([O-])n1-c1ccc([N+](=O)[O-])cc1,Ratio,[1],> 4
same,Activity,[2],Active
same,inhibition,[3],29%
O=C(/C=C/c1ccccc1)c1ccccc1,Ratio,[1],> 4
same,Activity,[2],Active
same,inhibition,[3],33%
CCCCCCNS(=O)(=O)NCCCCCC,Ratio,[1],> 4
same,Activity,[2],Active
same,inhibition,[3],0%
O=C(CN1C(=O)c2ccccc2C1=O)c1ccccc1,Ratio,[1],> 4
same,Activity,[2],Active
same,inhibition,[3],0%
O=C(CCl)Oc1ccc2c(c1)[n+]([O-])c1cc(Br)ccc1[n+]2[O-],Ratio,[1],> 4
same,Activity,[2],Active
same,inhibition,[3],50%
O=C1C(=Cc2ccc([N+](=O)[O-])cc2)C(=O)N(C2CCCCC2)S(=O)(=O)N1C1CCCCC1,Ratio,[1],> 4
same,Activity,[2],Active
same,inhibition,[3],51%
O=[N+]([O-])c1ccc(/N=C/c2ccccc2[N+](=O)[O-])cc1,Ratio,[1],> 4
same,Activity,[2],Active
same,inhibition,[3],34%
[O-][n+]1onc2ccc(/C=N/N=C/c3ccccc3O)cc21,Ratio,[1],> 4
same,Activity,[2],Active
same,inhibition,[3],24%
